ChEMBL document CHEMBL3763086, “Salicylanilide N-monosubstituted carbamates: Synthesis and in vitro antimicrobial activity” (2016)
Converted amounts (≈) assume the structure as drawn.

What was measured:
Type in all cases: functional
Enterococcus sp. [1] = assay: Antibacterial activity against Enterococcus sp. J 14365/08 after 24 hrs by microbroth dilution method; conditions: J 14365/08, 24 h
In short: (§1)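 Microbroth dilution modified per M07-A07 in Mueller-Hinton broth, pH 7.4 (±0.2). Inoculum in sterile water adjusted to 0.5 McFarland. MIC taken as growth reduction of at least 90% (IC90) versus control, read visually and at 540 nm after 24 and 48 h incubation in the dark.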

Escherichia coli [2] = assay: Antibacterial activity against Escherichia coli CCM 4517 after 24 hrs by microbroth dilution method; conditions: CCM 4517, 24 h; in short: as §1
Pichia kudriavzevii [3] = assay: Antifungal activity against Candida krusei E28 after 24 hrs by microbroth dilution method; conditions: E28, 24 h
Nakaseomyces glabratus [4] = assay: Antifungal activity against Candida glabrata 20/I after 24 hrs by microbroth dilution method
Escherichia coli [5] = assay: Antibacterial activity against Escherichia coli CCM 4517 after 48 hrs by microbroth dilution method; conditions: CCM 4517, 48 h; in short: as §1
Pichia kudriavzevii [6] = assay: Antifungal activity against Candida krusei E28 after 48 hrs by microbroth dilution method; conditions: E28, 48 h
Staphylococcus aureus [7] = assay: Antibacterial activity against Staphylococcus aureus CCM 4516/08 after 24 hrs by microbroth dilution method; conditions: CCM 4516/08, 24 h; in short: as §1
[8] = test system: Trichophyton mentagrophytes; assay: Antifungal activity against Trichophyton mentagrophytes 445 after 120 hrs by microbroth dilution method; conditions: Trichophyton mentagrophytes, 445, 120 h
[9] = test system: Staphylococcus epidermidis; assay: Antibacterial activity against Staphylococcus epidermidis H 6966/08 after 24 hrs by microbroth dilution method; conditions: H 6966/08, 24 h; in short: as §1
Klebsiella pneumoniae [10] = assay: Antibacterial activity against Klebsiella pneumoniae D 11750/08 after 48 hrs by microbroth dilution method; conditions: D 11750/08, 48 h; in short: as §1
[11] = test system: Staphylococcus epidermidis; assay: Antibacterial activity against Staphylococcus epidermidis H 6966/08 after 48 hrs by microbroth dilution method; conditions: H 6966/08, 48 h; in short: as §1
Staphylococcus aureus [12] = assay: Antibacterial activity against methicillin-resistant Staphylococcus aureus H 5996/08 after 48 hrs by microbroth dilution method; conditions: H 5996/08, 48 h
In short: (§2)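 Microdilution broth method modified after M07-A07 in Mueller-Hinton broth adjusted to pH 7.4 (±0.2). Inoculum prepared in sterile water to 0.5 McFarland (1.5 × 10^8 CFU/mL). MIC taken as growth reduction versus control (IC95 per table header), read visually and spectrophotometrically at 540 nm after 24 and 48 h incubation in the dark.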

Candida albicans [13] = assay: Antifungal activity against Candida albicans ATCC 44859 after 24 hrs by microbroth dilution method; conditions: ATCC 44859, 24 h
Candida tropicalis [14] = assay: Antifungal activity against Candida tropicalis 156 after 24 hrs by microbroth dilution method; conditions: Candida tropicalis, 156, 24 h
Staphylococcus aureus [15] = assay: Antibacterial activity against Staphylococcus aureus CCM 4516/08 after 48 hrs by microbroth dilution method; conditions: CCM 4516/08, 48 h; in short: as §2
Trichosporon asahii [16] = assay: Antifungal activity against Trichosporon asahii 1188 after 24 hrs by microbroth dilution method; conditions: Trichosporon asahii, 1188, 24 h
Staphylococcus aureus [17] = assay: Antibacterial activity against methicillin-resistant Staphylococcus aureus H 5996/08 after 24 hrs by microbroth dilution method; conditions: H 5996/08, 24 h; in short: as §2
Enterococcus sp. [18] = assay: Antibacterial activity against Enterococcus sp. J 14365/08 after 48 hrs by microbroth dilution method; conditions: J 14365/08, 48 h; in short: as §1
Klebsiella pneumoniae [19] = assay: Antibacterial activity against ESBL-positive Klebsiella pneumoniae J 14368/08 after 48 hrs by microbroth dilution method; conditions: J 14368/08, 48 h; in short: as §1
[20] = test system: Trichophyton mentagrophytes; assay: Antifungal activity against Trichophyton mentagrophytes 445 after 72 hrs by microbroth dilution method; conditions: Trichophyton mentagrophytes, 445, 72 h
Trichosporon asahii [21] = assay: Antifungal activity against Trichosporon asahii 1188 after 48 hrs by microbroth dilution method; conditions: Trichosporon asahii, 1188, 48 h
Candida albicans [22] = assay: Antifungal activity against Candida albicans ATCC 44859 after 48 hrs by microbroth dilution method; conditions: ATCC 44859, 48 h
Klebsiella pneumoniae [23] = assay: Antibacterial activity against ESBL-positive Klebsiella pneumoniae J 14368/08 after 24 hrs by microbroth dilution method; conditions: J 14368/08, 24 h; in short: as §1
Klebsiella pneumoniae [24] = assay: Antibacterial activity against Klebsiella pneumoniae D 11750/08 after 24 hrs by microbroth dilution method; conditions: D 11750/08, 24 h; in short: as §1
Lichtheimia corymbifera [25] = assay: Antifungal activity against Absidia corymbifera 272 after 24 hrs by microbroth dilution method; conditions: Lichtheimia corymbifera, 272, 24 h
Candida tropicalis [26] = assay: Antifungal activity against Candida tropicalis 156 after 48 hrs by microbroth dilution method; conditions: Candida tropicalis, 156, 48 h
Lichtheimia corymbifera [27] = assay: Antifungal activity against Absidia corymbifera 272 after 48 hrs by microbroth dilution method; conditions: Lichtheimia corymbifera, 272, 48 h
Nakaseomyces glabratus [28] = assay: Antifungal activity against Candida glabrata 20/I after 48 hrs by microbroth dilution method

What does the source list for `O=C(NC1CCCCC1)Oc1ccc(Cl)cc1C(=O)Nc1ccc(F)cc1`?
MIC (Enterococcus sp. [1]): > 125 µM; MIC (Escherichia coli [2]): > 125 µM; MIC (Pichia kudriavzevii [3]): > 125 µM; MIC (Nakaseomyces glabratus [4]): 125 µM (≈ 48.9 µg/mL); MIC (Escherichia coli [5]): > 125 µM; MIC (Pichia kudriavzevii [6]): > 125 µM; MIC (Staphylococcus aureus [7]): 15.6 µM (≈ 6.1 µg/mL); MIC [8]: 1.95 µM (≈ 0.762 µg/mL); MIC [9]: 7.81 µM (≈ 3.05 µg/mL); MIC (Klebsiella pneumoniae [10]): > 125 µM; MIC [11]: 7.81 µM (≈ 3.05 µg/mL); MIC (Staphylococcus aureus [12]): 31.2 µM (≈ 12.2 µg/mL); MIC (Candida albicans [13]): > 125 µM; MIC (Candida tropicalis [14]): > 125 µM; MIC (Staphylococcus aureus [15]): 15.6 µM (≈ 6.1 µg/mL); MIC (Trichosporon asahii [16]): 62.5 µM (≈ 24.4 µg/mL); MIC (Staphylococcus aureus [17]): 31.2 µM (≈ 12.2 µg/mL); MIC (Enterococcus sp. [18]): > 125 µM; MIC (Klebsiella pneumoniae [19]): 62.5 µM (≈ 24.4 µg/mL); MIC [20]: 1.95 µM (≈ 0.762 µg/mL); MIC (Trichosporon asahii [21]): > 125 µM; MIC (Candida albicans [22]): > 125 µM; MIC (Klebsiella pneumoniae [23]): 62.5 µM (≈ 24.4 µg/mL); MIC (Klebsiella pneumoniae [24]): > 125 µM; MIC (Lichtheimia corymbifera [25]): 125 µM (≈ 48.9 µg/mL); MIC (Candida tropicalis [26]): > 125 µM; MIC (Lichtheimia corymbifera [27]): > 125 µM; MIC (Nakaseomyces glabratus [28]): > 125 µM

Which results are given for `O=C(Nc1ccccc1)Oc1ccc(Cl)cc1C(=O)Nc1ccc(F)cc1`?
MIC (Enterococcus sp. [1]): 250 µM (≈ 96.2 µg/mL); MIC (Escherichia coli [2]): > 500 µM; MIC (Pichia kudriavzevii [3]): > 250 µM; MIC (Nakaseomyces glabratus [4]): > 250 µM; MIC (Escherichia coli [5]): > 500 µM; MIC (Pichia kudriavzevii [6]): > 250 µM; MIC (Staphylococcus aureus [7]): 7.81 µM (≈ 3.01 µg/mL); MIC [8]: 15.6 µM (≈ 6.01 µg/mL); MIC [9]: 7.81 µM (≈ 3.01 µg/mL); MIC (Klebsiella pneumoniae [10]): 250 µM (≈ 96.2 µg/mL); MIC [11]: 7.81 µM (≈ 3.01 µg/mL); MIC (Staphylococcus aureus [12]): 7.81 µM (≈ 3.01 µg/mL); MIC (Candida albicans [13]): > 250 µM; MIC (Candida tropicalis [14]): > 250 µM; MIC (Staphylococcus aureus [15]): 7.81 µM (≈ 3.01 µg/mL); MIC (Trichosporon asahii [16]): > 250 µM; MIC (Staphylococcus aureus [17]): 7.81 µM (≈ 3.01 µg/mL); MIC (Enterococcus sp. [18]): 250 µM (≈ 96.2 µg/mL); MIC (Klebsiella pneumoniae [19]): 250 µM (≈ 96.2 µg/mL); MIC [20]: 3.9 µM (≈ 1.5 µg/mL); MIC (Trichosporon asahii [21]): > 250 µM; MIC (Candida albicans [22]): > 250 µM; MIC (Klebsiella pneumoniae [23]): 250 µM (≈ 96.2 µg/mL); MIC (Klebsiella pneumoniae [24]): 250 µM (≈ 96.2 µg/mL); MIC (Lichtheimia corymbifera [25]): > 250 µM; MIC (Candida tropicalis [26]): > 250 µM; MIC (Lichtheimia corymbifera [27]): > 250 µM; MIC (Nakaseomyces glabratus [28]): > 250 µM

What does the source list for `O=C(NCc1ccccc1)Oc1ccc(Cl)cc1C(=O)Nc1ccc(Br)cc1`?
MIC (Enterococcus sp. [1]): > 500 µM; MIC (Escherichia coli [2]): > 500 µM; MIC (Pichia kudriavzevii [3]): 62.5 µM (≈ 28.7 µg/mL); MIC (Nakaseomyces glabratus [4]): 31.2 µM (≈ 14.4 µg/mL); MIC (Escherichia coli [5]): > 500 µM; MIC (Pichia kudriavzevii [6]): 62.5 µM (≈ 28.7 µg/mL); MIC (Staphylococcus aureus [7]): ≤ 0.49 µM; MIC [8]: 3.9 µM (≈ 1.79 µg/mL); MIC [9]: ≤ 0.49 µM; MIC (Klebsiella pneumoniae [10]): > 500 µM; MIC [11]: 0.98 µM (≈ 0.451 µg/mL); MIC (Staphylococcus aureus [12]): 1.95 µM (≈ 0.896 µg/mL); MIC (Candida albicans [13]): 62.5 µM (≈ 28.7 µg/mL); MIC (Candida tropicalis [14]): 125 µM (≈ 57.5 µg/mL); MIC (Staphylococcus aureus [15]): 0.98 µM (≈ 0.451 µg/mL); MIC (Trichosporon asahii [16]): 15.6 µM (≈ 7.18 µg/mL); MIC (Staphylococcus aureus [17]): ≤ 0.49 µM; MIC (Enterococcus sp. [18]): > 500 µM; MIC (Klebsiella pneumoniae [19]): > 500 µM; MIC [20]: 3.9 µM (≈ 1.79 µg/mL); MIC (Trichosporon asahii [21]): 15.6 µM (≈ 7.18 µg/mL); MIC (Candida albicans [22]): 62.5 µM (≈ 28.7 µg/mL); MIC (Klebsiella pneumoniae [23]): > 500 µM; MIC (Klebsiella pneumoniae [24]): > 500 µM; MIC (Lichtheimia corymbifera [25]): 7.81 µM (≈ 3.59 µg/mL); MIC (Candida tropicalis [26]): 125 µM (≈ 57.5 µg/mL); MIC (Lichtheimia corymbifera [27]): 7.81 µM (≈ 3.59 µg/mL); MIC (Nakaseomyces glabratus [28]): 31.2 µM (≈ 14.4 µg/mL)
